{"source": "ChEMBL document CHEMBL5149972", "about": "“Novel Antimalarial Tetrazoles and Amides Active against the Hemoglobin Degradation Pathway in Plasmodium falciparum” (J Med Chem, 2021)", "assay_type_in_all_cases": "functional, organism-based", "key": {"Plasmodium falciparum [1]": {"test_system": "Plasmodium falciparum", "assay": "Antiplasmodial activity against lab-derived MMV390048 resistant Plasmodium falciparum Dd2-Pfpi4K mutant infected in human RBC assessed as parasite growth inhibition incubated for 72 hrs by SYBR Green dye based fluorescence assay", "details": "Erythrocyte"}, "Plasmodium falciparum [2]": {"test_system": "Plasmodium falciparum", "assay": "Antiplasmodial activity against chloroquine and pyrimethamine resistant Plasmodium falciparum Dd2 infected in human RBC assessed as parasite growth inhibition incubated for 72 hrs by SYBR Green dye based fluorescence assay", "details": "Dd2, Erythrocyte", "method_in_brief": "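O+ human RBCs at 2% hematocrit and 0.5% starting parasitemia, in RPMI 1640 with 25 mM HEPES, 0.5% Albumax-I, bicarbonate and hypoxanthine. Serial dilutions in triplicate, 0.5% DMSO final, 72 h at 37°C, 5% CO2. Frozen at −80°C, lysed with SYBR Green in saponin/Triton buffer for 4 h in the dark. Ex 485/em 535 nm. EC50 from four-parameter fit; biphasic fit where curves were biphasic.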"}, "Plasmodium falciparum [3]": {"test_system": "Plasmodium falciparum", "assay": "Antiplasmodial activity against Plasmodium falciparum NF54 infected in human RBC assessed as parasite growth inhibition incubated for 72 hrs by SYBR Green dye based fluorescence assay", "details": "NF54, Erythrocyte"}, "Plasmodium falciparum [4]": {"test_system": "Plasmodium falciparum", "assay": "Antiplasmodial activity against chloroquine resistant Plasmodium falciparum Dd2-GC03 mutant replaced with 3D7 pfcrt sequence at endogenous pfcrt Dd2 locus infected in human RBC assessed as parasite growth inhibition incubated for 72 hrs by SYBR Green dye based fluorescence assay", "details": "Erythrocyte", "method_in_brief": "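Gene-edited Dd2 lines with the endogenous pfcrt locus replaced by zinc-finger nuclease editing. Concentration-response curves run with technical duplicates at each concentration; values are the average of two biological replicates, with std dev given where more replicates were collected.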"}, "Plasmodium falciparum [5]": {"test_system": "Plasmodium falciparum", "assay": "Antiplasmodial activity against lab-derived DSM265 resistant Plasmodium falciparum Dd2-PfDHODH mutant infected in human RBC assessed as parasite growth inhibition incubated for 72 hrs by SYBR Green dye based fluorescence assay", "details": "Erythrocyte"}, "Plasmodium falciparum [6]": {"test_system": "Plasmodium falciparum", "assay": "Antiplasmodial activity against chloroquine and pyrimethamine resistant Plasmodium falciparum 7G8 infected in human RBC assessed as parasite growth inhibition incubated for 72 hrs by SYBR Green dye based fluorescence assay", "details": "7G8, Erythrocyte"}, "Plasmodium falciparum [7]": {"test_system": "Plasmodium falciparum", "assay": "Antiplasmodial activity against lab-derived […] resistant Plasmodium falciparum Dd2-PfeEF2 mutant infected in human RBC assessed as parasite growth inhibition incubated for 72 hrs by SYBR Green dye based fluorescence assay", "details": "Erythrocyte"}, "Plasmodium falciparum [8]": {"test_system": "Plasmodium falciparum", "assay": "(§1) Antiplasmodial activity against Rac-N-(Pyridin-3-yl(1-(o-tolyl)-1H-tetrazol-5-yl)methyl)-N-(3-(trifluoromethyl)benzyl)Cyclopropanamine resistant Plasmodium falciparum 3D7 clone F2-A10 ring-stage parasite assessed as parasite growth inhibition incubated for 72 hrs by SYBR Green and MitoTracker Deep Red FM dye based flow cytometry", "method_in_brief": "(§2)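 Clonal 3D7-A10 lines recovered after single-step selection; ring stages at 0.2% parasitemia, 1% hematocrit in RPMI-1640 with 0.5% Albumax. 72 h exposure to a 10-point 2-fold dilution series in duplicate with DMSO controls, final DMSO <0.5%. Survival read by flow cytometry, SYBR Green as nuclear stain and MitoTracker Deep Red FM as vital dye. EC₅₀ and EC₉₀ reported with fold shift relative to parental 3D7-A10.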"}, "Plasmodium falciparum [9]": {"test_system": "Plasmodium falciparum", "assay": "as §1, with “F2-A11” for “F2-A10”", "method_in_brief": "as §2"}}, "note": "pEC50: −log10 of the molar value."}
{"smiles": "Cc1ccccc1-n1nnnc1C(c1cccnc1)N(Cc1cccc(C(F)(F)F)c1)C1CC1", "note": "(racemic)", "values": [{"measurement": "pEC50", "setting": "Plasmodium falciparum [1]", "value": 6.12}, {"measurement": "pEC50", "setting": "Plasmodium falciparum [2]", "value": 6.27}, {"measurement": "pEC50", "setting": "Plasmodium falciparum [3]", "value": 6.32}, {"measurement": "pEC50", "setting": "Plasmodium falciparum [4]", "value": 6.05}, {"measurement": "pEC50", "setting": "Plasmodium falciparum [5]", "value": 6.10}, {"measurement": "pEC50", "setting": "Plasmodium falciparum [6]", "value": 6.74}, {"measurement": "pEC50", "setting": "Plasmodium falciparum [7]", "value": 6.04}, {"measurement": "pEC50", "setting": "Plasmodium falciparum [8]; 3D7 clone F2-A10, 72 h", "value": 6.08}, {"measurement": "EC90", "setting": "Plasmodium falciparum [8]; 3D7 clone F2-A10, time 72 hrs", "value": 1500, "unit": "nM"}, {"measurement": "pEC50", "setting": "Plasmodium falciparum [9]; 3D7 clone F2-A11, 72 h", "value": 6.17}, {"measurement": "EC90", "setting": "Plasmodium falciparum [9]; 3D7 clone F2-A11, time 72 hrs", "value": 1300, "unit": "nM"}]}
